Data from ChEMBL document CHEMBL3085690, “Naturally occurring antimicrobial peptide OH-CATH30 selectively regulates the innate immune response to protect against sepsis” (J Med Chem, 2013).
The source made the active and inactive calls. No cut-off for these calls is given here. Peptide text beside a SMILES is read from it.

Columns and labels:
[1] = test system: Mus musculus; assay: Stimulation of innate immune response in clodronate liposomes treated Kunming mouse monocytes depletion model assessed as recruitment of neutrophils at 10 mg/kg, ip; assay type: functional, organism-based; parameters: dose 10 mg/kg
[2] = Induction of IL-17alpha mRNA up-regulation in mouse BMDM at 20 ug/ml after 3 hrs by qRT-PCR analysis relative to control; assay type: functional
In short: (§1)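 Murine BMDMs stimulated with peptide, then target mRNA quantified by qRT-PCR. Expression normalized to GAPDH, with untreated cells set to 1.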

[3] = test system: Mus musculus; assay: Stimulation of innate immune response in Kunming mouse assessed as increase of neutrophils in peritoneal lavage at 10 mg/kg, ip after 5 hrs; assay type: functional, organism-based; parameters: dose 10 mg/kg
In short: (§2)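 Female Kunming mice were given peptide ip at 10 mg/kg. At 5 h, peritoneal cells were recovered by lavage with 2 mL PBS and counted. Cells were stained with anti-F4/80-PE and GR1-FITC for 30 min at room temperature and typed by flow cytometry: neutrophils GR1+/F4/80−, resident monocytes/macrophages GR1−/F4/80+, inflammatory monocytes GR1+/F4/80+. Data are mean ± SD from three mice, unpaired t test.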

[4] = test system: Mus musculus; assay: Stimulation of innate immune response in Kunming mouse assessed as protection against Escherichia coli ATCC 25922-induced mortality by measuring survival rate at 10 mg/kg, ip administered 24 hrs before bacterial infection measured up to 7 days; assay type: functional, organism-based; parameters: dose 10 mg/kg
In short: (§3)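 Female Kunming mice were challenged ip with E. coli 25922 at 2.5 × 10^8 CFU/mouse (n = 10). Peptide at 10 mg/kg in sterile saline was given ip at −24 h or +3 h relative to inoculation. Mice were monitored every 6 h and mortality was recorded for up to 7 days, with humane end points. Survival curves were compared by log-rank test.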

[5] = Increase of IL-1Ra protein level in mouse BMDM at 10 ug/ml after 18 hrs by ELISA; assay type: functional
In short: (§4)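 Bone marrow-derived macrophages (RPMI 1640, 10% FCS, 20% L929-conditioned medium) stimulated with peptide for 18 h. Cytokines and chemokines in culture supernatant quantified by sandwich ELISA. Mean ± SD from three independent experiments, unpaired t test.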

[6] = test system: Mus musculus; assay: Stimulation of innate immune response in Kunming mouse assessed as increase of IL-1Ra level in peritoneal lavage at 10 mg/kg, ip after 5 hrs; assay type: functional, organism-based; parameters: dose 10 mg/kg
In short: (§5)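 Female Kunming mice (18−22 g) received a single ip injection of peptide at 10 mg/kg in sterile saline. Peritoneal lavage was collected in 2 mL of cold sterile saline 5 h later, and cytokines and chemokines were measured by ELISA. Data are mean ± SD from four mice, compared by unpaired t test.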

[7] = Increase of CXCL2 production in mouse BMDM after 6 hrs by ELISA in presence of MEK1/2 inhibitor U0126; assay type: functional
[8] = Increase of CXCL2 production in mouse BMDM after 6 hrs by ELISA in presence of JNK inhibitor SP600125; assay type: functional
[9] = test system: RAW264.7; assay: Induction of phagocytic activity in mouse RAW264.7 cells using fluorescently labeled Escherichia coli up to 2 hrs by fluorescent assay; assay type: functional, cell-based
[10] = Induction of IL-10 mRNA up-regulation in mouse BMDM at 20 ug/ml after 3 hrs by qRT-PCR analysis relative to control; assay type: functional; in short: as §1
[11] = target: Transcription factor p65 (Mus musculus) (UniProt Q04207); assay: Activation of NFkappaB p65 in mouse BMDM assessed as phosphorylation at 10 ug/ml after 15 to 30 mins by Western blotting
Transcription factor p65 (Mus musculus), sequence (Q04207 whole entry): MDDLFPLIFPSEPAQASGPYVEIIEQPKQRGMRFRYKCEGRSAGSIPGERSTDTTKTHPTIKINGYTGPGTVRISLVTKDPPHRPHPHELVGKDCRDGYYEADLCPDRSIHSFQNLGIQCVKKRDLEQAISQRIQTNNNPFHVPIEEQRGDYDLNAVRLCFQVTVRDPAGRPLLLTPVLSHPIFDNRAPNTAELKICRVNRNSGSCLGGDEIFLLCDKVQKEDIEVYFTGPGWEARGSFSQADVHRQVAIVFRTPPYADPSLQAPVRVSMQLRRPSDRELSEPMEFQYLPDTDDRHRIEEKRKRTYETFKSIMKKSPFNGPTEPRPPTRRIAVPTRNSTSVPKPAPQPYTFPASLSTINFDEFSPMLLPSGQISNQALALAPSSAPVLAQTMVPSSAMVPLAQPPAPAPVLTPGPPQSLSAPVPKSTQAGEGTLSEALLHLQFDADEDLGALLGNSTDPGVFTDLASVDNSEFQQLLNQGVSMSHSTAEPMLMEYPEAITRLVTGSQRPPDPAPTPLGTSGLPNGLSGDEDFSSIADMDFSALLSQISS
In short: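 BMDMs came from mouse bone marrow cultured in RPMI 1640 with 10% FCS and 20% L929-conditioned medium. After treatment, lysates were run on 10% SDS−PAGE, transferred to PVDF, blocked with 5% BSA, and probed for phospho-p65. Detection used an HRP anti-rabbit IgG secondary and chemiluminescence.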

[12] = test system: RAW264.7; assay: Inhibition of LPS-induced TNFalpha production in mouse RAW264.7 cells 2 to 50 ug/ml after 6 hrs by ELISA; assay type: functional, cell-based
[13] = test system: BMDM; assay: Induction of CXCL1 mRNA up-regulation in mouse BMDM at 20 ug/ml after 3 hrs by qRT-PCR analysis; assay type: functional; in short: as §1
[14] = test system: Mus musculus; assay: Stimulation of innate immune response in Kunming mouse assessed as increase of monocytes/macrophages in peritoneal lavage at 10 mg/kg, ip after 5 hrs; assay type: functional, organism-based; parameters: dose 10 mg/kg; in short: as §2
[15] = target: Mitogen-activated protein kinase 1 and 3 (ERK2 and ERK1) (Mus musculus) (UniProt P63085+Q63844); assay: Activation of ERK1/2 in mouse BMDM assessed as phosphorylation at 10 ug/ml after 15 to 30 mins by Western blotting; assay type: protein assay
Mitogen-activated protein kinase 1 and 3 (ERK2 and ERK1) (Mus musculus), sequence (P63085 whole entry, looked up): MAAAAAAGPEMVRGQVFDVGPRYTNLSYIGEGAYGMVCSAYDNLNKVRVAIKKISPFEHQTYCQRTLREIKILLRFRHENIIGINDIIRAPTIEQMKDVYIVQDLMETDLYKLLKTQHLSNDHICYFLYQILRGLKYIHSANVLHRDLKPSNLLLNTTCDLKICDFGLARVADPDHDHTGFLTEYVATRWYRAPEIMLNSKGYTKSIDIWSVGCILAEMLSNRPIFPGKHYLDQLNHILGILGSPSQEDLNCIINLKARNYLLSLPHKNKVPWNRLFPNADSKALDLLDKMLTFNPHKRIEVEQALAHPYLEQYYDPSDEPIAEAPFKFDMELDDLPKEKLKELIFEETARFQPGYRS
Mitogen-activated protein kinase 1 and 3 (ERK2 and ERK1) (Mus musculus), sequence (Q63844 whole entry, looked up): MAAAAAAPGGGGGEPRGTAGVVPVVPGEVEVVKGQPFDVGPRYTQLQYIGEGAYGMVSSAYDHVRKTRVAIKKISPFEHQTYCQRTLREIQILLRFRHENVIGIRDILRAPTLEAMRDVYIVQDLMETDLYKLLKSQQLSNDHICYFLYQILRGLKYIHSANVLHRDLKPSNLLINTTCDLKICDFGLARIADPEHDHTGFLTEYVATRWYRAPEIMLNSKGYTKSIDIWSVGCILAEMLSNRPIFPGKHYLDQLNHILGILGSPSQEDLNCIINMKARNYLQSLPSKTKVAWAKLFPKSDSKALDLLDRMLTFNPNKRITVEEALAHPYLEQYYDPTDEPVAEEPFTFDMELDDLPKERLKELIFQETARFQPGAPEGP
In short: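 BMDMs (bone marrow cells grown in RPMI 1640 with 10% FCS and 20% L929-conditioned medium) stimulated, then lysates run on 10% SDS-PAGE and transferred to PVDF. Membranes blocked with 5% BSA and probed with phospho-ERK1/2 and total ERK1/2 antibodies, or with anti-IκBα. HRP anti-rabbit secondary, chemiluminescent detection.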

[16] = test system: Mus musculus; assay: Stimulation of innate immune response in Kunming mouse assessed as increase of leukocytes in peritoneal lavage at 10 mg/kg, ip after 5 hrs; assay type: functional, organism-based; parameters: dose 10 mg/kg; in short: as §2
[17] = test system: Mus musculus; assay: Stimulation of innate immune response in Kunming mouse assessed as increase of CCL2 level in peritoneal lavage at 10 mg/kg, ip after 5 hrs; assay type: functional, organism-based; parameters: dose 10 mg/kg; in short: as §5
[18] = test system: BMDM; assay: Increase of CXCL2 protein level in mouse BMDM at 20 ug/ml after 18 hrs by ELISA; assay type: functional; in short: as §4
[19] = test system: Mus musculus; assay: Stimulation of innate immune response in clodronate liposomes treated Kunming mouse monocytes depletion model assessed as increase of CXCL2 production in peritoneal lavage at 10 mg/kg, ip; assay type: functional, organism-based; parameters: dose 10 mg/kg
[20] = test system: Mus musculus; assay: Stimulation of innate immune response in Kunming mouse assessed as protection against Escherichia coli ATCC 25922-induced mortality by measuring survival rate at 10 mg/kg, ip administered 3 hrs after bacterial infection measured up to 7 days; assay type: functional, organism-based; parameters: dose 10 mg/kg; in short: as §3
[21] = test system: Mus musculus; assay: Stimulation of innate immune response in Kunming mouse assessed as protection against drug-resistant Escherichia coli-induced mortality by measuring survival rate at 10 mg/kg, ip administered 5 hrs before bacterial infection measured up to 7 days; assay type: functional; conditions: route intraperitoneal
In short: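 Female Kunming mice (18−22 g) were dosed ip in sterile saline at 10 mg/kg, 5 h before ip challenge with clinical drug-resistant isolates: E. coli (n = 12), P. aeruginosa (n = 10) or S. aureus (n = 15). Survival was recorded for up to 7 days, with checks every 6 h and euthanasia by CO2 at the humane end point.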

[22] = test system: BMDM; assay: Induction of CCL4 mRNA up-regulation in mouse BMDM at 20 ug/ml after 3 hrs by qRT-PCR analysis; assay type: functional; in short: as §1
[23] = test system: Mus musculus; assay: Stimulation of innate immune response in Kunming mouse infected with Pseudomonas aeruginosa ATCC 27853 assessed as effect on CXCL2 production in peritoneal lavage at 10 mg/kg, ip after 3 hrs by ELISA; assay type: functional, organism-based; parameters: dose 10 mg/kg
In short: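 Mice were pretreated ip with peptide at 10 mg/kg 5 h before ip challenge with P. aeruginosa 27853 at 8 × 10^7 CFU/mouse. CCL2 and CXCL2 were measured in peritoneal lavage collected 3 h after inoculation. TNF-α and IL-6 were measured in serum collected 5 h after inoculation. All were read by ELISA; data are mean ± SD from four mice, unpaired t test.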

With CC[C@H](C)[C@H](NC(=O)[C@@H](NC(=O)[C@H](CCCNC(=N)N)NC(=O)[C@@H]1CCCN1C(=O)[C@H](CCCCN)NC(=O)[C@H](CCCCN)NC(=O)[C@H](Cc1ccccc1)NC(=O)[C@H](Cc1ccccc1)NC(=O)[C@H](CCCCN)NC(=O)[C@H](CCCCN)NC(=O)[C@H](C)NC(=O)[C@H](CCCNC(=N)N)NC(=O)[C@H](CCCCN)NC(=O)[C@H](CCCCN)NC(=O)[C@@H](NC(=O)[C@H](CO)NC(=O)[C@H](CC(N)=O)NC(=O)[C@H](CCCCN)NC(=O)[C@H](CC(C)C)NC(=O)[C@H](CCCCN)NC(=O)[C@H](CCCCN)NC(=O)[C@H](Cc1ccccc1)NC(=O)[C@H](Cc1ccccc1)NC(=O)[C@@H](N)CCCCN)C(C)C)C(C)C)C(=O)NCC(=O)N[C@H](C(=O)N[C@@H](CO)C(=O)N[C@H](C(=O)N1CCC[C@H]1C(=O)N[C@@H](Cc1ccccc1)C(=O)O)[C@@H](C)CC)C(C)C (H-KFFKKLKNSVKKRAKKFFKKPRVIGVSIPF-OH) the Activity [1] was “inactive”, the “fold change (FC)” value [2] was 51 and the Activity [3] was “Active”. For the same compound, the Activity [4] was “Active”, the Activity [5] was 232 pg/mL and the Activity [6] was “Active”. The Activity [7] was 979.6 pg/mL, the Activity [8] was 952 pg/mL and the Activity [9] was “inactive”. For the same compound, the “fold change (FC)” value [10] was 5, the Activity [11] was “inactive” and the inhibition [12] was “Active”. For the same compound, the Activity [13] was “Active”, the Activity [14] was “Active” and the Activity [15] was “Active”. For the same compound, the Activity [16] was “Active”, the Activity [17] was “Active” and the Activity [18] was “Active”. The Activity [19] was “inactive”, the Activity [20] was “Active” and the survival at 10 mg/kg [21] was 92.5%. The Activity [22] was “Active” and the Activity [23] was “Active”.
